Assay results: ChEMBL document CHEMBL4038336 (J Med Chem, 2017)
Activity calls are given as the source filed them.

Tests used:
[1] = Half life in swine brain at 10 uM after 30 to 60 mins by LC-MS/MS analysis; type: ADME, tissue-based, Sus scrofa; conditions: pig
Procedure, shortened: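 Prodrugs at 10 µM spiked into swine brain homogenate (1% w/v) and incubated at 37 °C with orbital shaking. Triplicate aliquots were taken at 0, 30 and 60 min and quenched with ice-cold acetonitrile containing losartan IS. Prodrug was measured by LC-MS/MS as the analyte/IS peak-area ratio. t1/2 = 0.693/Kel, with Kel the slope of ln % remaining versus time.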

[2] = AUC (0 to t) in swine at 1.6 mg/kg, iv infusion via saphenous vein after 5 to 60 mins by LC-MS/MS analysis; type: ADME, organism-based, Sus scrofa; conditions: pig, in vivo
Procedure, shortened: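 DON (1.6 mg/kg) or molar-equivalent prodrug in sterile saline with 5% ethanol and 5% Tween 80, given as 1 h iv infusion via saphenous catheter to swine (n = 1/dose). Plasma from jugular central venous catheter at predose, 5, 15, 30, 45, 60 min. DON extracted with methanol plus glutamate-d5 IS, dabsyl chloride derivatized, quantified by LC-MS/MS; AUC0–t from plasma profile.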

[3] = Unbound drug level in swine brain at 1.6 mg/kg, iv infusion via saphenous vein after 60 mins by LC-MS/MS analysis; type: ADME, organism-based, Sus scrofa; conditions: pig, in vivo, 1 h
Procedure, shortened: (§1)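 Swine, n = 2/dose. Dosing was iv infusion over 1 h (1.6 mg/kg or molar equivalent), with brain and plasma taken 60 min post-infusion and totals measured by LC–MS/MS after dabsyl derivatisation. Free levels were calculated from the totals using ultrafiltration-derived bound fractions for brain and plasma (10 µM, 37 °C, 30 min).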

[4] = Total drug uptake in swine brain at 1.6 mg/kg, iv infusion via saphenous vein after 60 mins by LC-MS/MS analysis; type: ADME, organism-based, Sus scrofa; conditions: pig, in vivo, 1 h
Procedure, shortened: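 Anaesthetised swine, n = 2/dose. Infusion iv via saphenous vein over 1 h at 1.6 mg/kg or molar equivalent, in saline with 5% ethanol and 5% Tween 80. Animals were euthanised 60 min post-infusion and frontal cortex sampled. Extraction used methanol with glutamate-d5, then dabsyl chloride derivatisation (pH 9.0, 60 °C, 15 min) and LC–QTOF-MS.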

[5] = Total plasma concentration in swine at 1.6 mg/kg, iv infusion via saphenous vein after 60 mins by LC-MS/MS analysis; type: ADME, organism-based, Sus scrofa; conditions: pig
Procedure, shortened: (§2)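 Terminal swine study using the same 1 h iv dosing, 1.6 mg/kg DON or molar equivalent (n = 2/dose). Animals were euthanized with pentobarbital/phenytoin at 60 min postinfusion. Plasma and full-thickness frontal cortex were collected. DON was quantified by LC-MS/MS after methanol extraction with glutamate-d5 IS and dabsyl chloride derivatization. Values are mean ± SEM.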

Plasma [6] = experiment: Unbound plasma concentration in swine at 1.6 mg/kg, iv infusion via saphenous vein after 60 mins by LC-MS/MS analysis; type: ADME, organism-based, Sus scrofa; conditions: pig, in vivo, 1 h; procedure, shortened: as §1
[7] = Total drug uptake in swine cerebrospinal fluid at 1.6 mg/kg, iv infusion via saphenous vein after 60 mins by LC-MS/MS analysis; type: ADME, organism-based, Sus scrofa; conditions: pig, read-out: Drug uptake
Procedure, shortened: (§3)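 Swine received DON 1.6 mg/kg or molar-equivalent prodrug by 1 h iv saphenous infusion in saline/5% ethanol/5% Tween 80 (n = 1/dose). Plasma was sampled via jugular catheter. CSF was taken from the cisterna magna at 60 min postdose. DON was methanol-extracted, dabsyl-derivatized and quantified by LC-MS/MS.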

[8] = Ratio of total drug level in swine brain to plasma at 1.6 mg/kg, iv infusion via saphenous vein after 60 mins by LC-MS/MS analysis; type: ADME, organism-based, Sus scrofa; conditions: pig, read-out: BPR; procedure, shortened: as §2
[9] = Ratio of total drug level in swine cerebrospinal fluid to plasma at 1.6 mg/kg, iv infusion via saphenous vein after 60 mins by LC-MS/MS analysis; type: ADME, organism-based, Sus scrofa, CSF/Plasma; conditions: pig; procedure, shortened: as §3
[10] = Ratio of total drug level in swine cerebrospinal fluid to unbound drug level in swine brain at 1.6 mg/kg, iv infusion via saphenous vein after 60 mins by LC-MS/MS analysis; type: ADME, organism-based, Sus scrofa; conditions: pig, in vivo, 1 h
Procedure, shortened: (§4)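 Free DON was derived from total swine brain and plasma levels at 60 min after 1.6 mg/kg-equivalent iv infusion. Unbound fraction came from ultrafiltration: DON 10 µM spiked into swine plasma or brain homogenate, 30 min at 37 °C, centrifuged through a 30 kDa cut-off filter at 37 °C for 45 min. fu = Cu/Ct × 100 by LC-MS/MS.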

[11] = Ratio of unbound drug level in swine brain to plasma at 1.6 mg/kg, iv infusion via saphenous vein after 60 mins by LC-MS/MS analysis; type: ADME, organism-based, Sus scrofa; conditions: pig; procedure, shortened: as §4
[12] = Ratio of total drug level in swine cerebrospinal fluid to unbound plasma concentration in swine at 1.6 mg/kg, iv infusion via saphenous vein after 60 mins by LC-MS/MS analysis; type: ADME, organism-based, Sus scrofa; conditions: pig, in vivo, 1 h
[13] = Fraction unbound in swine brain at 1.6 mg/kg, iv infusion via saphenous vein after 60 min post-infusion by LC-MS/MS analysis; type: ADME, organism-based, Sus scrofa; conditions: pig, in vivo, 1 h
Mus musculus [14] = experiment: Toxicity in EcoHIV-infected C57BL/6J mouse assessed as change in visual impairment at 1 mg/kg, […] starting 1 day prior to EcoHIV infection and continuing every other day till day 30 measured after 30 days post infection; type: organism-based; conditions: in vivo, 720 h
Mus musculus [15] = experiment: Toxicity in EcoHIV-infected C57BL/6J mouse assessed as change in motor function at 1 mg/kg, […] starting 1 day prior to EcoHIV infection and continuing every other day till day 30 measured after 30 days post infection; type: organism-based; conditions: in vivo, 720 h
Mus musculus [16] = experiment: Toxicity in EcoHIV-infected C57BL/6J mouse assessed as change in body weight at 1 mg/kg, […] starting 1 day prior to EcoHIV infection and continuing every other day till day 30 measured after 30 days post infection; type: organism-based; conditions: in vivo, 720 h
Mus musculus [17] = experiment: Toxicity in EcoHIV-infected C57BL/6J mouse assessed as diarrhea at 1 mg/kg, […] starting 1 day prior to EcoHIV infection and continuing every other day till day 30 measured after 30 days post infection; type: organism-based; conditions: in vivo, 720 h
[18] = Protein binding in swine brain at 10 uM after 30 mins by ultrafiltration method; type: ADME, tissue-based, Sus scrofa; conditions: pig, 0.5 h
Procedure, shortened: (§5)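 Drug was spiked at 10 µM into swine plasma or swine brain homogenate and held 30 min at 37 °C. Samples were ultrafiltered (30 kDa cutoff) by centrifugation for 45 min at 37 °C, 1800g. Filtrate and unfiltered matrix were extracted and quantified by LC–MS/MS. Fraction unbound = Cu/Ct × 100.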

Plasma [19] = experiment: Protein binding in swine plasma at 10 uM after 30 mins by ultrafiltration method; type: ADME, cell-free, Sus scrofa; conditions: pig, 0.5 h; procedure, shortened: as §5
Mus musculus [20] = experiment: (§6) Decrease in cognitive decline in C57BL/6J mouse EcoHIV associated neurocognitive disorder model assessed as decrease in latency to escape to hidden platform at 1 mg/kg, […] starting 1 day prior to EcoHIV infection and continuing every other day till day 30 measured after 30 days post infection by radial arm water maze test; type: functional, organism-based
Mus musculus [21] = experiment: as §6, with “number of errors across learning trial 1” for “latency”, “4 and retention trial” for “escape to hidden platform”; type: functional, organism-based
Procedure, shortened: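 Male C57BL/6J mice, 5 weeks old, n = 8/group. Dosing was 1 mg/kg ip every other day, starting 1 day before ip EcoHIV (2 × 10^6 pg p24) or PBS sham, and continued through testing. From day 30 p.i., radial arm water maze: daily four 60 s learning trials, then a 60 s retention test after 30 min rest. Hidden platform arm rotated daily. Values are last-3-day averages.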

Mus musculus [22] = experiment: Effect on latency to escape to visible platform in C57BL/6J mouse EcoHIV associated neurocognitive disorder model at 1 mg/kg, […] starting 1 day prior to EcoHIV infection and continuing every other day till day 30 measured after 30 days post infection by radial arm water maze test; type: organism-based; conditions: in vivo, 720 h
Procedure, shortened: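 Same mice, dosing and EcoHIV or sham inoculation as the maze study. After the hidden-platform radial arm water maze testing, latency to reach a visible platform in the same context was timed. This serves as a control for vision, motivation and swimming ability.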

[23] = tested on: Human immunodeficiency virus; experiment: Increase in EcoHIV viral DNA load in infected C57BL/6J mouse spleen at 1 mg/kg, […] starting 1 day prior to EcoHIV infection and continuing every other day till day 30 measured after 30 days post infection by qPCR method; type: organism-based; conditions: in vivo, 720 h
[24] = tested on: Human immunodeficiency virus; experiment: Effect on EcoHIV viral DNA load in infected C57BL/6J mouse brain at 1 mg/kg, […] starting 1 day prior to EcoHIV infection and continuing every other day till day 30 measured after 30 days post infection by qPCR method; type: organism-based; conditions: in vivo, 720 h

SMILES	half-life at 10 µM [1] [min]	AUC(0-t) [2] [µM·h]	Drug uptake(free) [3] [nmol/g]	Drug uptake [4] [nmol/g]	concentration at 1 h [5] [µM]	Cp(f) (Plasma [6]) [µM]	concentration at 1 h [7] [µM]	Kp at 1 h [9]	Kp uu at 1 h [11]	Drug uptake(free) [13] [nmol/g]	also measured
CC(C)OC(=O)[C@H](CCC(=O)C=[N+]=[N-])NC(=O)OC(OC(=O)C(C)(C)C)C(C)C (mixture of isomers)	35	–	–	–	–	–	–	–	–	–	–
CC(C)OC(=O)[C@H](CCC(=O)C=[N+]=[N-])NC(=O)OC(OC(=O)C(C)(C)C)c1ccccc1 (some centres not stated)	31	5.7	0.531	5.9	4.88	3.86	1.1	0.069	0.157	0.53	Kp at 1 h [8]: 1.38; Ratio [10]: 2.07; Ratio [12]: 0.087
[N-]=[N+]=CC(=O)CC[C@H](N)C(=O)O [6-DIAZO-5-OXO-L-NORLEUCINE]	–	29.9	0.464	5.15	41.2	32.5	0.252	0.005	0.017	0.46 to 0.531	Activity (Mus musculus [14]): Non-Toxic; Activity (Mus musculus [15]): Non-Toxic; Activity (Mus musculus [16]): Non-Toxic; Activity (Mus musculus [17]): Non-Toxic; PB [18]: 91%; PPB (Plasma [19]): 21%; Activity (Mus musculus [20]): Active; Activity (Mus musculus [21]): Active; Activity (Mus musculus [22]): Non-Toxic; Activity [23]: Toxic; Activity [24]: Non-Toxic

Continued, in another order:

half-life at 10 µM [1] [min]	AUC(0-t) [2] [µM·h]	SMILES	Drug uptake(free) [3] [nmol/g]	Drug uptake [4] [nmol/g]	concentration at 1 h [5] [µM]	Cp(f) (Plasma [6]) [µM]	concentration at 1 h [7] [µM]	Kp at 1 h [9]	Kp uu at 1 h [11]	Drug uptake(free) [13] [nmol/g]	also measured
75	8	CC(C)OC(=O)[C@H](CCC(=O)C=[N+]=[N-])NC(=O)O[C@H](C)OC(=O)C(C)(C)C	–	–	–	–	–	–	–	–	–
291	–	CC(C)OC(=O)[C@H](CCC(=O)C=[N+]=[N-])NC(=O)OC(C)(C)OC(=O)C(C)(C)C	–	–	–	–	–	–	–	–	–
